Three compounds from ChEMBL document CHEMBL1132294, “Derivatives of the new ring system indolo[1,2-c]benzo[1,2,3]triazine with potent antitumor and antimicrobial activity” (J Med Chem, 1999) can be followed below.

Bounds are passed on as bounds.

Holding throughout (format): functional, cell-based
Holding throughout (conditions): Homo sapiens

Assay [1] has as its system KB. In words: Antiproliferative activity against drug-resistant tumor cell line KBCamp. Put shortly:
(§1)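 Solid-tumour and KB lines: exponentially growing cells seeded at 5×10⁴ cells/mL, allowed to adhere 16 h, then serial drug dilutions added. Viability by MTT after 4 days. Growth expressed as % of untreated controls, 50% inhibitory concentration by linear regression. Untreated cells undergo at least three rounds of multiplication.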

The test system of assay [2] is KB. As to the kind of experiment: Antiproliferative activity against drug-resistant tumor cell line KBMDR. Put shortly:
as §1

Assay [3] concerns KB. In words: Antiproliferative activity against drug-resistant tumor cell line KB7D. Put shortly:
as §1

The subject of assay [4] is KB. As to the kind of experiment: Antiproliferative activity against drug-resistant tumor cell line KBwt. The essentials: as §1
Assay [5] has as its system KB. As to the kind of experiment: Antiproliferative activity against drug-resistant tumor cell line KBV20C. Put shortly:
as §1

What is called IC50 is the concentration that gives 50% inhibition.

Turning to `CC[C@@]1(O)C(=O)OCc2c1cc1n(c2=O)Cc2cc3ccccc3nc2-1` [CAMPTOTHECIN], the 50% inhibitory concentration (IC50) with KB [1] turned out to be 1040 nM; in the assay with KB [2] it was 70 nM; in the assay with KB [3] it was 35 nM; in the assay on KB [4], 40 nM; with KB [5], 30 nM.

Regarding `COc1cc([C@@H]2c3cc4c(cc3[C@@H](O[C@@H]3O[C@@H]5CO[C@@H](C)O[C@H]5[C@H](O)[C@H]3O)[C@H]3COC(=O)[C@H]23)OCO4)cc(OC)c1O` [ETOPOSIDE], the IC50 was 1300 nM in the assay on KB [1]; 26200 nM in the assay with KB [2]; more than 50000 nM with KB [3]; 1450 nM in the assay with KB [4]; more than 50000 nM with KB [5].

With `CC[C@]1(O)C[C@H]2CN(CCc3c([nH]c4ccccc34)[C@@](C(=O)OC)(c3cc4c(cc3OC)N(C=O)[C@H]3[C@@](O)(C(=O)OC)[C@H](OC(C)=O)[C@]5(CC)C=CCN6CC[C@]43[C@@H]65)C2)C1` [VINCRISTINE], the half-maximal inhibitory concentration (IC50) with KB [1] turned out to be 5 nM; in the assay with KB [2], 350 nM; in the assay with KB [3] it was 35 nM; in the assay with KB [4] it was 1 nM; in the assay with KB [5] it was 50 nM.
